# Assays:
# [1] = system: Staphylococcus epidermidis; experiment: Antibacterial activity against methicillin-sensitive Staphylococcus epidermidis 09-3 after 18 to 24 hrs by NCCLS M100-S11 two fold serial dilution method; assay type: functional
# Procedure, shortened: (§1)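 Two-fold serial dilution in agar medium. MIC read as the lowest concentration giving complete inhibition of bacterial growth after incubation at 35 °C for 18–24 h.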
# Escherichia coli [2] = experiment: Antibacterial activity against Escherichia coli 08-22 after 18 to 24 hrs by NCCLS M100-S11 two fold serial dilution method; assay type: functional
# Pseudomonas aeruginosa [3] = experiment: Antibacterial activity against Pseudomonas aeruginosa 09-33 after 18 to 24 hrs by NCCLS M100-S11 two fold serial dilution method; assay type: functional
# Escherichia coli [4] = experiment: Antibacterial activity against Escherichia coli ATCC 25922 after 18 to 24 hrs by NCCLS M100-S11 two fold serial dilution method; assay type: functional; settings: ATCC25922
# Staphylococcus aureus [5] = experiment: Antibacterial activity against methicillin-resistant Staphylococcus aureus 08-1 after 18 to 24 hrs by NCCLS M100-S11 two fold serial dilution method; assay type: functional; procedure, shortened: as §1
# Staphylococcus aureus [6] = experiment: Antibacterial activity against Staphylococcus aureus ATCC 25923 after 18 to 24 hrs by NCCLS M100-S11 two fold serial dilution method; assay type: functional; settings: ATCC25923
# [7] = system: Staphylococcus epidermidis; experiment: Antibacterial activity against methicillin-sensitive Staphylococcus epidermidis 09-6 after 18 to 24 hrs by NCCLS M100-S11 two fold serial dilution method; assay type: functional; procedure, shortened: as §1
# Enterococcus faecium [8] = experiment: Antibacterial activity against Enterococcus faecium 08-7 after 18 to 24 hrs by NCCLS M100-S11 two fold serial dilution method; assay type: functional
# Pseudomonas aeruginosa [9] = experiment: Antibacterial activity against Pseudomonas aeruginosa ATCC 27853 after 18 to 24 hrs by NCCLS M100-S11 two fold serial dilution method; assay type: functional
# Enterococcus faecium [10] = experiment: Antibacterial activity against Enterococcus faecium 08-2 after 18 to 24 hrs by NCCLS M100-S11 two fold serial dilution method; assay type: functional
# Enterococcus faecalis [11] = experiment: Antibacterial activity against Enterococcus faecalis 08-10 after 18 to 24 hrs by NCCLS M100-S11 two fold serial dilution method; assay type: functional
# Streptococcus pneumoniae [12] = experiment: Antibacterial activity against Streptococcus pneumoniae 08-2 after 18 to 24 hrs by NCCLS M100-S11 two fold serial dilution method; assay type: functional
# Pseudomonas aeruginosa [13] = experiment: Antibacterial activity against Pseudomonas aeruginosa 09-34 after 18 to 24 hrs by NCCLS M100-S11 two fold serial dilution method; assay type: functional
# Escherichia coli [14] = experiment: Antibacterial activity against Escherichia coli 08-21 after 18 to 24 hrs by NCCLS M100-S11 two fold serial dilution method; assay type: functional
# [15] = system: Staphylococcus epidermidis; experiment: Antibacterial activity against methicillin-resistant Staphylococcus epidermidis 09-4 after 18 to 24 hrs by NCCLS M100-S11 two fold serial dilution method; assay type: functional; procedure, shortened: as §1
# Klebsiella pneumoniae [16] = experiment: Antibacterial activity against Klebsiella pneumoniae 09-23 after 18 to 24 hrs by NCCLS M100-S11 two fold serial dilution method; assay type: functional
# Pseudomonas aeruginosa [17] = experiment: Antibacterial activity against Pseudomonas aeruginosa 09-32 after 18 to 24 hrs by NCCLS M100-S11 two fold serial dilution method; assay type: functional
# Enterococcus faecalis [18] = experiment: Antibacterial activity against Enterococcus faecalis 08-12 after 18 to 24 hrs by NCCLS M100-S11 two fold serial dilution method; assay type: functional
# Staphylococcus aureus [19] = experiment: Antibacterial activity against methicillin-sensitive Staphylococcus aureus 08-1 after 18 to 24 hrs by NCCLS M100-S11 two fold serial dilution method; assay type: functional
# [20] = Cytotoxicity against african green monkey Vero cells after 72 hrs by MTT assay; assay type: cell-based; settings: chlorocebus sabaeus
# Procedure, shortened: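 Vero cells were kept in Minimum Essential Medium with Earle's salts plus 10% fetal bovine serum at 37 °C under 5% CO₂. Cells were seeded at 1 × 10⁴ per well and allowed to recover 24 h. Medium was then replaced with assay medium containing compound or no drug, and cells were exposed for 72 h. CC₅₀ is the 50% cellular cytotoxic concentration.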
# Klebsiella pneumoniae [21] = experiment: Antibacterial activity against Klebsiella pneumoniae 09-22 after 18 to 24 hrs by NCCLS M100-S11 two fold serial dilution method; assay type: functional
# Streptococcus pneumoniae [22] = experiment: Antibacterial activity against Streptococcus pneumoniae 08-4 after 18 to 24 hrs by NCCLS M100-S11 two fold serial dilution method; assay type: functional
SMILES,MIC [1],MIC (Escherichia coli [2]),MIC (Pseudomonas aeruginosa [3]),MIC (Escherichia coli [4]),MIC (Staphylococcus aureus [5]),MIC (Staphylococcus aureus [6]),MIC [7],MIC (Enterococcus faecium [8]),MIC (Pseudomonas aeruginosa [9]),MIC (Enterococcus faecium [10]),MIC (Enterococcus faecalis [11]),MIC (Streptococcus pneumoniae [12]),MIC (Pseudomonas aeruginosa [13]),MIC (Escherichia coli [14]),MIC [15],MIC (Klebsiella pneumoniae [16]),MIC (Pseudomonas aeruginosa [17]),MIC (Enterococcus faecalis [18]),MIC (Staphylococcus aureus [19]),CC50 at 72 h [20],also measured
CCO/N=C(\C)CN1CCN(c2c(F)cc3c(=O)c(C(=O)O)cn(C4CC4)c3c2OC)CC1C (configuration not stated),0.25 µg/mL,> 128 µg/mL,> 128 µg/mL,128 µg/mL,0.25 µg/mL,0.125 µg/mL,0.25 µg/mL,> 128 µg/mL,> 128 µg/mL,> 128 µg/mL,> 128 µg/mL,> 128 µg/mL,> 128 µg/mL,> 128 µg/mL,0.25 µg/mL,> 128 µg/mL,> 128 µg/mL,> 128 µg/mL,0.25 µg/mL,31.2 µg/mL,MIC (Klebsiella pneumoniae [21]): > 128 µg/mL; MIC (Streptococcus pneumoniae [22]): 2 µg/mL
COc1c(N2CCN(CC#N)C(C)C2)c(F)cc2c(=O)c(C(=O)O)cn(C3CC3)c12 (configuration not stated),0.25 µg/mL,8 µg/mL,32 µg/mL,4 µg/mL,1 µg/mL,1 µg/mL,0.25 µg/mL,8 µg/mL,2 µg/mL,8 µg/mL,8 µg/mL,8 µg/mL,2 µg/mL,8 µg/mL,0.25 µg/mL,2 µg/mL,0.25 µg/mL,8 µg/mL,1 µg/mL,354 µg/mL,MIC (Klebsiella pneumoniae [21]): 2 µg/mL; MIC (Streptococcus pneumoniae [22]): 1 µg/mL
COc1c(N2CCN(O)C(C)C2)c(F)cc2c(=O)c(C(=O)O)cn(C3CC3)c12 (configuration not stated),0.25 µg/mL,16 µg/mL,32 µg/mL,4 µg/mL,0.25 µg/mL,0.125 µg/mL,0.25 µg/mL,16 µg/mL,4 µg/mL,16 µg/mL,16 µg/mL,16 µg/mL,4 µg/mL,16 µg/mL,0.25 µg/mL,16 µg/mL,2 µg/mL,16 µg/mL,0.25 µg/mL,19.7 µg/mL,MIC (Klebsiella pneumoniae [21]): 2 µg/mL; MIC (Streptococcus pneumoniae [22]): 2 µg/mL
COc1c(N2CCN(C/C(C)=N/Nc3ccccc3)C(C)C2)c(F)cc2c(=O)c(C(=O)O)cn(C3CC3)c12 (configuration not stated),0.25 µg/mL,0.25 µg/mL,4 µg/mL,0.5 µg/mL,0.125 µg/mL,0.125 µg/mL,0.25 µg/mL,4 µg/mL,2 µg/mL,4 µg/mL,4 µg/mL,0.25 µg/mL,0.25 µg/mL,4 µg/mL,0.25 µg/mL,0.125 µg/mL,0.25 µg/mL,4 µg/mL,0.125 µg/mL,11.1 µg/mL,MIC (Klebsiella pneumoniae [21]): 0.25 µg/mL; MIC (Streptococcus pneumoniae [22]): 0.25 µg/mL
COc1c(N2CCN(CCC(C)=O)C(C)C2)c(F)cc2c(=O)c(C(=O)O)cn(C3CC3)c12 (configuration not stated),0.25 µg/mL,0.5 µg/mL,4 µg/mL,0.5 µg/mL,0.5 µg/mL,0.06 µg/mL,0.25 µg/mL,4 µg/mL,1 µg/mL,4 µg/mL,4 µg/mL,4 µg/mL,0.5 µg/mL,4 µg/mL,0.25 µg/mL,0.5 µg/mL,0.25 µg/mL,4 µg/mL,0.25 µg/mL,9.84 µg/mL,MIC (Klebsiella pneumoniae [21]): 0.5 µg/mL; MIC (Streptococcus pneumoniae [22]): 0.25 µg/mL
COc1c(N2CCN(C/C(C)=N/NC(N)=O)C(C)C2)c(F)cc2c(=O)c(C(=O)O)cn(C3CC3)c12 (configuration not stated),2 µg/mL,> 128 µg/mL,> 128 µg/mL,> 128 µg/mL,2 µg/mL,4 µg/mL,1 µg/mL,> 128 µg/mL,> 128 µg/mL,> 128 µg/mL,> 128 µg/mL,64 µg/mL,> 128 µg/mL,> 128 µg/mL,2 µg/mL,> 128 µg/mL,64 µg/mL,> 128 µg/mL,> 128 µg/mL,500 µg/mL,MIC (Klebsiella pneumoniae [21]): > 128 µg/mL; MIC (Streptococcus pneumoniae [22]): 2 µg/mL
